Results from ChEMBL document CHEMBL1147430, “Inhibition of alpha-chymotrypsin with thiol-bearing substrate analogues in the presence of zinc ion” (Bioorg Med Chem Lett, 2004).
Activity calls are given as the source filed them. The calls are words filed in the database; no cut-off is given here.

Assays:
Chymotrypsinogen B [1] = molecular target: T1, Chymotrypsinogen B (Homo sapiens, UniProt P17538); assay: Inhibitory activity against chymotrypsinogen in the presence of Zn(II) (500 uM)
Procedure, shortened: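 Alpha-chymotrypsin at a final 0.4 μg/mL is added to a mix of Suc-AAPF-pNA (300 μM), ZnCl2 (500 μM) and varied inhibitor concentrations in pH 7.5 buffer (50 mM CaCl2, 50 mM Tris). Initial rates are followed at 405 nm at 25 °C. IC50 is read from a plot of % residual activity versus inhibitor concentration.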

Chymotrypsinogen B [2] = molecular target: T1, Chymotrypsinogen B; assay: Inhibitory activity (up to 2 mM) against chymotrypsinogen in the absence of Zn(II); no inhibition

T1 sequence (P17538 34-164 limits assumed, other chains not shown): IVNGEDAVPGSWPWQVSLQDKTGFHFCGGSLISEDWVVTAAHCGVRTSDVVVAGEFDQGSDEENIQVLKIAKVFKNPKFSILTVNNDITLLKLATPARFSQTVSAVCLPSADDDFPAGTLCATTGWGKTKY
T1 sequence (P17538 167-263 limits assumed, other chains not shown): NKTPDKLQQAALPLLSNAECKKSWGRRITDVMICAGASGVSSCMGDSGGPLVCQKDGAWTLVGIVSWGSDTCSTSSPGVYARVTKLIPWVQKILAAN

O=C(N[C@H](CS)Cc1ccccc1)OCc1ccccc1
IC50 (Chymotrypsinogen B [1]): 3.8 µM | inhibition (Chymotrypsinogen B [2]): inactive

O=C(N[C@@H](CS)Cc1ccccc1)OCc1ccccc1
IC50 (Chymotrypsinogen B [1]): 6 µM | inhibition (Chymotrypsinogen B [2]): inactive

O=C(N[C@H](CS)Cc1ccccc1)c1ccccc1
IC50 (Chymotrypsinogen B [1]): 23 µM | inhibition (Chymotrypsinogen B [2]): inactive

O=C(N[C@@H](CO)Cc1ccccc1)OCc1ccccc1
IC50 (Chymotrypsinogen B [1]): > 3000 µM | inhibition (Chymotrypsinogen B [2]): inactive

CC(=O)N[C@H](CS)Cc1ccccc1
IC50 (Chymotrypsinogen B [1]): > 800 µM | inhibition (Chymotrypsinogen B [2]): inactive

O=C(N[C@H](CS)Cc1ccccc1)[C@@H]1CCCN1C(=O)OCc1ccccc1
IC50 (Chymotrypsinogen B [1]): 8 µM | inhibition (Chymotrypsinogen B [2]): inactive

O=C(N[C@H](CO)Cc1ccccc1)OCc1ccccc1
IC50 (Chymotrypsinogen B [1]): > 3000 µM
